The text below walks through data of ChEMBL document CHEMBL4433246, “Synthesis and Optimization of Kv7 (KCNQ) Potassium Channel Agonists: The Role of Fluorines in Potency and Selectivity” (ACS Med Chem Lett, 2019).

The target of data set [1] is KCNQ4/KCNQ5 (Homo sapiens) (UniProt Q9NR82+P56696). Briefly: Agonist activity at human Kv7.4/Kv7.5 expressed in HEK293 cells assessed as drug concentration that doubles the conductance at voltage leading to 15% channel activation at holding potential of at -80 mV by whole cell patch clamp electrophysiology assay. Type of data set: cell-based. The method, boiled down:
(§1)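 High-throughput automated electrophysiology on an IonWorks Barracuda platform using HEK293 cells expressing the human channel. Ten-point concentration–response curves were run. EC2x is the agonist concentration that doubles conductance at the voltage giving 15% channel activation. Values come from 2–5 individual assay determinations and are given as mean ± SD. The reference agonist was run in 6–431 repeats.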

The target in data set [2] is T1, Potassium voltage-gated channel subfamily KQT member 4 (Homo sapiens) (UniProt P56696).
T1 sequence (whole entry): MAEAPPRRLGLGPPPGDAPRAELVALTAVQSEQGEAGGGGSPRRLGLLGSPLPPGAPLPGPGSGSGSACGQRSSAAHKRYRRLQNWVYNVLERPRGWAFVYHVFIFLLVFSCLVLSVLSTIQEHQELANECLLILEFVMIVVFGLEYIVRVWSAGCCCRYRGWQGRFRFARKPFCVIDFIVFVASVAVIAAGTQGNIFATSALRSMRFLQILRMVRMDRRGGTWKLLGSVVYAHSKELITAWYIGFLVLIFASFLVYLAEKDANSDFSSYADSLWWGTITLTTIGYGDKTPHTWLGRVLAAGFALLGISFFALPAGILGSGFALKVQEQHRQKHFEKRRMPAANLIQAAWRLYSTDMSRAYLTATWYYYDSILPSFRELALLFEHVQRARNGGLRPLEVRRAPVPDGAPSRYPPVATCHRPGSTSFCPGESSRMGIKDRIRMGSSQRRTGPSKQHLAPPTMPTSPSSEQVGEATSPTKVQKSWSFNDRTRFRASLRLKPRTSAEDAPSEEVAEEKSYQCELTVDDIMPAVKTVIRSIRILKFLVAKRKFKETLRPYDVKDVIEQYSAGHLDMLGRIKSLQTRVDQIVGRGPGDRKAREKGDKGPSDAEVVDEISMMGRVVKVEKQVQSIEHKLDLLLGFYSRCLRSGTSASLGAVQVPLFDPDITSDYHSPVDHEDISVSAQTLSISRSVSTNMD
Briefly: Agonist activity at human Kv7.4 expressed in HEK293 cells assessed as drug concentration that doubles the conductance at voltage leading to 15% channel activation at holding potential of at -80 mV by whole cell patch clamp electrophysiology assay. Type of data set: cell-based. The method, boiled down:
as §1
For orientation: Patch clamp records ionic current or voltage across a cell membrane.

The target in data set [3] is Voltage-gated potassium channel KCNQ3/KCNQ5 (Homo sapiens) (UniProt O43525+Q9NR82). Briefly: Agonist activity at human Kv7.3/Kv7.5 expressed in HEK293 cells assessed as drug concentration that doubles the conductance at voltage leading to 15% channel activation at holding potential of at -80 mV by whole cell patch clamp electrophysiology assay. Format: cell-based. The method, boiled down: as §1

Data set [4] has as its target Voltage-gated potassium channel, KQT; KCNQ2(Kv7.2)/KCNQ3(Kv7.3) (Homo sapiens) (UniProt O43526+O43525). Briefly: Agonist activity at human Kv7.2/Kv7.3 expressed in HEK293 cells assessed as drug concentration that doubles the conductance at voltage leading to 15% channel activation at holding potential of at -80 mV by whole cell patch clamp electrophysiology assay. Format: cell-based. The method, boiled down: as §1

The nature of data set [5]: Half life in human liver microsomes. Format: ADME, Microsome. An outline of the steps: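 Stability was measured by incubation with pooled human liver microsomes. Half-life is reported in minutes.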
For orientation: Microsomes from liver hold many membrane-bound enzymes, among them those of drug oxidation.

Data set [6] is filed under the species Homo sapiens. Put plainly: Selectivity index, ratio of EC2x for human Kv7.4/5 expressed in HEK293 cells to EC2x for EC2x for human Kv7.2/3 expressed in HEK293 cells. Format: cell-based. The method, boiled down:
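Selectivity index calculated as EC2x(Kv7.4/Kv7.5) divided by EC2x(Kv7.2/Kv7.3). Both EC2x values came from IonWorks Barracuda automated electrophysiology in HEK293 cells, using 10-point concentration curves and the doubled-conductance definition at 15% activation voltage.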

Data set [7] has as its target Voltage-gated potassium channel, KQT; KCNQ2(Kv7.2)/KCNQ3(Kv7.3) (Homo sapiens, UniProt O43525+O43526). Briefly: Agonist activity at human Kv7.2/Kv7.3 expressed in CHO cells at holding potential of at -85 mV by whole cell patch clamp electrophysiology assay. Format: cell-based.

In general, half-life refers to the time in which the quantity being followed falls by half. Broadly, the pEC50 is the negative decadic logarithm of the EC50, by convention in mol/L.

Structures are written as SMILES. pEC50: −log10 of the molar value.

Chain of Voltage-gated potassium channel, KQT; KCNQ2(Kv7.2)/KCNQ3(Kv7.3) (O43526 whole entry): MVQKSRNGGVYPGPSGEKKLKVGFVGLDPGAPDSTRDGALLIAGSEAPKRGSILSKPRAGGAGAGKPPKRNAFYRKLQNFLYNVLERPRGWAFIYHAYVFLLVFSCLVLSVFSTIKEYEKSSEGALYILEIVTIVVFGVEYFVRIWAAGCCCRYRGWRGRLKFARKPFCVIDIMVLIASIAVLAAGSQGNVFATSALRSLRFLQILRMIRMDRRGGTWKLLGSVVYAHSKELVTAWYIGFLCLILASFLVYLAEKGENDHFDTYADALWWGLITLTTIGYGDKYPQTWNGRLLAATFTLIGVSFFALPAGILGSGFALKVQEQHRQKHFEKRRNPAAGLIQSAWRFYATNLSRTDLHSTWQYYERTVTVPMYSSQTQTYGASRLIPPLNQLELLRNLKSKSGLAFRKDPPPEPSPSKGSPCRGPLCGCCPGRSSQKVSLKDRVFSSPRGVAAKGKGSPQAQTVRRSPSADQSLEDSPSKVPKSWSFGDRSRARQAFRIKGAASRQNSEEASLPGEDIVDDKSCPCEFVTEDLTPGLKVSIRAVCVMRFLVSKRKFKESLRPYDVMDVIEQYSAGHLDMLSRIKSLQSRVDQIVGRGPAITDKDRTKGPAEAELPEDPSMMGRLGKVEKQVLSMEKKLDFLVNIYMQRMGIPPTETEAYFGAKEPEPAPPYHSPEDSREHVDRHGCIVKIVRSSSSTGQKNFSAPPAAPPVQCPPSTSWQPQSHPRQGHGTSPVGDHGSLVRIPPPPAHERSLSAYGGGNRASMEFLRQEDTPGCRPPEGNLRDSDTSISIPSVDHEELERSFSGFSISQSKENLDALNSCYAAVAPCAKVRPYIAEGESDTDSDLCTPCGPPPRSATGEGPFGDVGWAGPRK
Chain of Voltage-gated potassium channel, KQT; KCNQ2(Kv7.2)/KCNQ3(Kv7.3) (O43525 whole entry): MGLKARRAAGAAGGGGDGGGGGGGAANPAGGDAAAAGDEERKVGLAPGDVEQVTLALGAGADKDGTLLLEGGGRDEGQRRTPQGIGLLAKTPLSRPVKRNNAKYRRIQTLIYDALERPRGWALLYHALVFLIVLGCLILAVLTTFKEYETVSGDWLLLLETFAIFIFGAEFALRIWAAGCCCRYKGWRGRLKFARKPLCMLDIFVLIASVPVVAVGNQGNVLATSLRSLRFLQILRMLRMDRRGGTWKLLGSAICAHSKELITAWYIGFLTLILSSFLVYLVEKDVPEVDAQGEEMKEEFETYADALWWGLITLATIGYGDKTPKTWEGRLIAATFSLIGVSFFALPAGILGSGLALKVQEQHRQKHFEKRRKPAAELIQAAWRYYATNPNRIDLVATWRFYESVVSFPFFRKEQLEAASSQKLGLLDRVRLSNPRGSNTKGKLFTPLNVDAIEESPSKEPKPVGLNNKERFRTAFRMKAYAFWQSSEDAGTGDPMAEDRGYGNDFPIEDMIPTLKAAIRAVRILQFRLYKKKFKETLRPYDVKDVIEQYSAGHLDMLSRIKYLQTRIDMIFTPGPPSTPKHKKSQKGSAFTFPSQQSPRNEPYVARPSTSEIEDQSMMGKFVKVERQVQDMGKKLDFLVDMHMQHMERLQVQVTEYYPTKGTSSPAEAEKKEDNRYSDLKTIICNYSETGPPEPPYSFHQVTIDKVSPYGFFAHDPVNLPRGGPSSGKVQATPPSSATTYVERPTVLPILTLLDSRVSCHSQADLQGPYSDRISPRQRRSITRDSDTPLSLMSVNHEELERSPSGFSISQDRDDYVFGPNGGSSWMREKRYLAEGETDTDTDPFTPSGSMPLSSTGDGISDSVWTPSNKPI

As for `Nc1c(F)c(NCc2ccc(C(F)(F)F)cc2F)c(F)c(F)c1NC(=O)OC1CC1`, the EC2 in data set [1], in data set [2], in data set [3] and in data set [4] was more than 10 µM throughout.

`CCOC(=O)Nc1ccc(NCc2ccc(F)cc2)cc1N` [EZOGABINE] gave a half-life in data set [5] of 16.2 h. In addition, the EC2 in data set [3] is 0.34 µM; in data set [4], 0.33 µM.

Take `Nc1c(NC(=O)OC2CC2)ccc(NCc2ncc(C(F)(F)F)cc2F)c1F`: the EC2 is more than 10 µM in data set [1], more than 10 µM in data set [2], more than 10 µM in data set [3] and 1.39 µM in data set [4]. For the same molecule, the Selectivity Index in data set [6] was more than 7.

In the case of `CCOC(=O)Nc1ccc(NCc2ccc(C(F)(F)F)cn2)c(F)c1N`, the EC2 in data set [1] turned out to be 0.59 µM; in data set [2] it was 0.85 µM; in data set [3], 0.79 µM; in data set [4] it was 0.66 µM. The Selectivity Index in data set [6] stood at 0.9.

On to `Nc1c(NC(=O)OC2CC2)cc(F)c(NCc2ccc(C(F)(F)F)cc2F)c1F`, for which the EC2 is more than 10 µM in data set [1], more than 10 µM in data set [2], more than 10 µM in data set [3] and 0.93 µM in data set [4]. Further, in data set [5], the half-life worked out at 1.27 h. In data set [6], the Selectivity Index is more than 10.

Regarding `CCOC(=O)Nc1ccc(NCc2cccc(S(F)(F)(F)(F)F)c2)c(F)c1N`, the EC2 in data set [1] was 0.65 µM; in data set [2], 0.65 µM; in data set [3], 0.21 µM; in data set [4], 0.36 µM. Further, the Selectivity Index in data set [6] worked out at 1.8.

Take `Nc1c(NC(=O)OC2CC2)ccc(NCc2ccc(C(F)(F)F)cc2F)c1F`: the EC2 in data set [1] was 0.35 µM; in data set [2] it was 0.21 µM; in data set [3] it was 0.47 µM; in data set [4], 0.59 µM. The Selectivity Index in data set [6] came to 0.6.

For the molecule `CCOC(=O)Nc1cc(F)c(NCc2ccc(C(F)(F)F)cc2)cc1N`, the EC2 in data set [1] was more than 10 µM; in data set [2], 4.65 µM; in data set [3], more than 10 µM; in data set [4], 1.26 µM. In addition, in data set [6], the Selectivity Index was more than 7.

Turning to `CCOC(=O)Nc1ccc(NCc2ccc(C(F)(F)F)c(C#N)n2)c(F)c1N`, the EC2 in data set [1] was 2.33 µM; in data set [2], 2.17 µM; in data set [3] it was 1.3 µM; in data set [4] it was 1.6 µM. The Selectivity Index in data set [6] is 1.5.

Turning to `CCOC(=O)Nc1ccc(NCc2ccc(C(F)(F)F)cc2)c(F)c1N`, the EC2 was 0.09 µM in data set [1], 0.1 µM in data set [2], 0.29 µM in data set [3] and 0.26 µM in data set [4]. In data set [5], this molecule returned a half-life of 5.73 h. Besides, the Selectivity Index in data set [6] amounted to 0.3.

Take `CCOC(=O)Nc1cc(C(F)(F)F)c(NCc2ccc(C(F)(F)F)cc2)c(F)c1N`: the EC2 in data set [1], in data set [2], in data set [3] and in data set [4] was more than 10 µM throughout.

Regarding `Nc1c(NC(=O)OC2CC2)ccc(NCc2ccc(C(F)(F)F)cn2)c1F`, the EC2 in data set [1] was found to be 0.96 µM; in data set [2], 0.9 µM; in data set [3], 0.72 µM; in data set [4], 0.79 µM. Besides, the Selectivity Index in data set [6] was 1.2.

Regarding `CCOC(=O)Nc1ccc(NCc2ccc(F)cc2)nc1N`, the EC2 amounted to 3.5 µM in data set [1], 5.62 µM in data set [2], 1.58 µM in data set [3] and 2 µM in data set [4]. Besides, the Selectivity Index in data set [6] came out at 1.8.

Turning to `CCOC(=O)Nc1ccc(NCc2ccc(C(F)(F)F)nc2)c(F)c1N`, the EC2 was 1.27 µM in data set [1], 0.95 µM in data set [2], 0.69 µM in data set [3] and 0.61 µM in data set [4]. For the same molecule, the half-life in data set [5] came to 6.77 h. The Selectivity Index in data set [6] came out at 2.1.

As for `CC(C)OC(=O)Nc1ccc(NCc2ccc(C(F)(F)F)cc2)c(F)c1N`, the EC2 in data set [1] turned out to be 4.98 µM; in data set [2] it was 0.19 µM; in data set [3], 0.16 µM; in data set [4], 0.16 µM. The molecule also gave a half-life in data set [5] of 7.52 h. Besides, in data set [6], the Selectivity Index is 31.

On to `CCOC(=O)Nc1ccc(NCc2ccc(C(F)(F)F)cc2F)c(F)c1N`, for which the EC2 in data set [1] stood at 0.3 µM; in data set [2], 0.11 µM; in data set [3], 0.34 µM; in data set [4], 0.18 µM. Moreover, in data set [6], the Selectivity Index came out at 1.7.

For the molecule `Nc1c(NC(=O)OC2CC2)cc(F)c(NCc2ncc(C(F)(F)F)cc2F)c1F`, the EC2 in data set [1], in data set [2], in data set [3] and in data set [4] was more than 10 µM in each case.

Regarding `CCOC(=O)Nc1ccc(NCc2cccc(C(F)(F)F)c2)c(F)c1N`, the EC2 in data set [1] was 0.66 µM; in data set [2] it was 0.4 µM; in data set [3] it was 0.2 µM; in data set [4], 0.14 µM. In addition, the Selectivity Index in data set [6] was 4.7.

`Nc1c(F)c(NCc2ncc(C(F)(F)F)cc2F)cc(F)c1NC(=O)OC1CC1`: the EC2 was more than 10 µM in data set [1], more than 10 µM in data set [2], more than 10 µM in data set [3] and 1 µM in data set [4]. In addition, in data set [6], the Selectivity Index is more than 10.

Turning to `Nc1c(NC(=O)OC2CC2)ccc(NCc2ccc(C(F)(F)F)nc2)c1F`, the EC2 in data set [1] worked out at 1.36 µM; in data set [2], 1.13 µM; in data set [3], 0.69 µM; in data set [4], 0.71 µM. Further, the Selectivity Index in data set [6] came to 1.9.

For the molecule `CCOC(=O)Nc1ccc(NCc2ccc(F)cc2)c(F)c1N`, the pEC50 in data set [7] was 6.22.

`Nc1c(NC(=O)OC2CC2)ccc(NCc2ccc(C(F)(F)F)cc2)c1F`: the EC2 came out at 0.28 µM in data set [1], 0.38 µM in data set [2], 0.23 µM in data set [3] and 0.11 µM in data set [4]. Besides, in data set [6], the Selectivity Index was found to be 2.5.

With `Nc1c(F)c(NCc2ccc(C(F)(F)F)cc2F)cc(F)c1NC(=O)OC1CC1`, the EC2 was more than 10 µM in data set [1], 0.55 µM in data set [2], more than 10 µM in data set [3] and 1.47 µM in data set [4]. The Selectivity Index in data set [6] is more than 7.
